# ChEMBL document CHEMBL1148774, “Doxazolidine induction of apoptosis by a topoisomerase II independent mechanism” (J Med Chem, 2007)
# The source made the active and inactive calls. No cut-off for these calls is given here.
# Tests used:
# Homo sapiens [1] = species: Homo sapiens; test: Inhibition of topoisomerase 2 at 50 nM by decatenation assay
# In short: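 Human recombinant topoisomerase II (one unit) was incubated with 143 ng catenated kinetoplast DNA, with or without drug, for 30 min at 37 °C. The buffer held 120 mM KCl, 50 mM Tris-HCl, 10 mM MgCl2, 0.5 mM DTT, 0.5 mM ATP and 30 μg/mL BSA. Reactions were stopped with sarkosyl/glycerol dye, and decatenation was resolved by agarose gel electrophoresis.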
# RXF 393 = test: Growth inhibition of human RXF393 cells after 48 hrs by MTT assay; assay type: functional, cell-based; details: RXF 393, 48 h
# MDA-MB-435 = test: Growth inhibition of human MDA-MB-435 cells after 3 hrs by MTT assay; assay type: functional, cell-based; details: MDA-MB-435, 3 h
# In short: (§1)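 Adherent cells grown in 10% FBS medium (RPMI 1640 or DMEM) were exposed to drug for 3 h. They were then grown until control wells reached ~80% confluence (3–5 days) and quantified by MTT metabolism or crystal violet staining. IC50 was taken from growth inhibition. Each condition was run in hexuplicate, and experiments were done at least twice.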
# MIA PaCa-2 = test: Growth inhibition of human MiaPaCa2 cells after 3 hrs by MTT assay; assay type: functional, cell-based; details: MIA PaCa-2, 3 h; in short: as §1
# DU-145 = test: Growth inhibition of human DU145 cells after 48 hrs by MTT assay; assay type: functional, cell-based; details: DU-145, 48 h
# HCT-116 [2] = test: Induction of apoptosis in human HCT116 cells at 50 nM for 3 hrs by annexin V staining assay; assay type: functional
# In short: (§2)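 HCT-116 cells in McCoy's medium/10% FBS were exposed to drug at a series of concentrations, or to vehicle, for 3 h. At 48 h post-treatment they were trypsinized and washed in cold PBS. They were then stained with annexin V-fluorescein and propidium iodide in HEPES pH 7.4/CaCl2 binding buffer, and the percent apoptotic cells was measured by flow cytometry.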
# [3] = Growth inhibition of human IGROVI cells after 48 hrs by MTT assay; assay type: functional, cell-based
# HL-60 [4] = test: Induction of apoptosis in HL60 cells assessed as annexin V positive cells; assay type: functional, Homo sapiens
# In short: (§3)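 HL-60 and HL-60/MX2 cells in RPMI 1640/10% FBS were treated with 100 nM drug or vehicle for 24 h. Cells were washed in cold PBS and stained with annexin V-fluorescein plus propidium iodide in binding buffer (140 mM NaCl, 10 mM HEPES pH 7.4, 2.5 mM CaCl2). The percent annexin V-positive cells was read by flow cytometry.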
# PC-3 = test: Growth inhibition of human PC3 cells after 3 hrs by MTT assay; assay type: functional, cell-based; details: PC-3, 3 h; in short: as §1
# BXPC-3 = test: Growth inhibition of human BxPc3 cells after 3 hrs by MTT assay; assay type: functional, cell-based; details: BXPC-3, 3 h; in short: as §1
# A-375 = test: Growth inhibition of human A375 cells after 3 hrs by MTT assay; assay type: functional, cell-based; details: A-375, 3 h; in short: as §1
# SHP77 = test: Growth inhibition of human SHP77 cells after 3 hrs by MTT assay; assay type: functional, cell-based; details: SHP77, 3 h; in short: as §1
# HL60/MX2 [5] = test: Induction of apoptosis in topoisomerase 2 deficient HL60/MX2 cells assessed as annexin V positive cells; assay type: functional, Homo sapiens; in short: as §3
# UACC-257 = test: Growth inhibition of human UACC257 cells after 48 hrs by MTT assay; assay type: functional, cell-based; details: UACC-257, 48 h
# HCT-116 [6] = test: Induction of apoptosis in human HCT116 cells at 400 nM for 3 hrs relative to control cells by annexin V staining assay; assay type: functional, cell-based; in short: as §2
# [7] = Growth inhibition of human HL60(TB) cells after 48 hrs by crystal violet assay; assay type: functional, HL-60(TB); details: HL-60, 48 h
# SF-268 = test: Growth inhibition of human SF268 cells after 48 hrs by MTT assay; assay type: functional, cell-based; details: SF-268, 48 h
# [8] = Growth inhibition of human MCF7/ADR cells after 48 hrs by crystal violet assay; assay type: functional, cell-based; details: NCI/ADR-RES
# HL60/MX2 [9] = test: Effect on G2/M arrest in topoisomerase 2 deficient human HL60/MX2 cells at 100 nM after 24 hrs; assay type: functional, cell-based
# In short: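 HL-60/MX2 cells in RPMI 1640/10% FBS were treated with 100 nM drug or vehicle for 24 h, then centrifuged and washed in cold PBS. They were fixed in 50% ethanol, treated with RNase A and stained with propidium iodide (50 μg/mL final). Cell cycle distribution was read by flow cytometry.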
# HCT-116 [10] = test: Induction of apoptosis in human HCT116 cells at 200 nM for 3 hrs by annexin V staining assay; assay type: functional; in short: as §2
# HCT-116 [11] = test: Growth inhibition of human HCT116 cells after 48 hrs by MTT assay; assay type: functional, cell-based; details: HCT-116, 48 h
# HCT-116 [12] = test: Cell cycle arrest in human HCT116 cells by accumulation at G2/M phase at 400 nM for 3 hrs by flow cytometry; assay type: functional, cell-based
# In short: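 HCT-116 cells in McCoy's medium with 10% FBS, exposed 3 h at 400 nM or vehicle, then grown on and analysed 24 h post-treatment. Cells trypsinized, washed in cold PBS/2 mM EDTA, fixed in 50% ethanol, RNase A treated, stained with propidium iodide (50 μg/mL final). DNA content by FACScan flow cytometry.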
# HL-60 [13] = test: Effect on G2/M arrest in human HL60 cells at 100 nM after 24 hrs; assay type: functional, cell-based
# In short: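 HL-60 cells kept in RPMI 1640 with 10% FBS, 2 mM L-glutamine, 10 mM HEPES. Exposed continuously for 24 h at 100 nM or vehicle. Cells centrifuged, washed in cold PBS/2 mM EDTA, fixed in 50% ethanol, RNase A treated, stained with propidium iodide (50 μg/mL final). Cell cycle distribution read by flow cytometry.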
# Homo sapiens [14] = species: Homo sapiens; test: Inhibition of topoisomerase 2 at 500 nM by decatenation assay
# In short: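 Kinetoplast DNA decatenation: 143 ng catenated kDNA with one unit human recombinant topoisomerase II, ± drug at 500 nM. Buffer: 120 mM KCl, 50 mM Tris-HCl, 10 mM MgCl2, 0.5 mM DTT, 0.5 mM ATP, 30 μg/mL BSA. Incubated 30 min at 37 °C. Stopped with sarkosyl/glycerol loading dye, then resolved by agarose gel electrophoresis.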
# NCI-H460 = test: Growth inhibition of human NCIH460 cells after 48 hrs by MTT assay; assay type: functional, cell-based; details: NCI-H460, 48 h
SMILES,IC50 (RXF 393) [µM],IC50 (MDA-MB-435) [µM],IC50 (MIA PaCa-2) [µM],IC50 (DU-145) [µM],IC50 [3] [µM],Activity (HL-60 [4]) [%],IC50 (PC-3) [µM],IC50 (A-375) [µM],IC50 (SHP77) [µM],Activity (HL60/MX2 [5]) [%],IC50 (UACC-257) [µM],IC50 [7] [µM],IC50 (SF-268) [µM],IC50 [8] [µM],further results
COc1cccc2c1C(=O)c1c(O)c3c(c(O)c1C2=O)C[C@@](O)(C(=O)CO)C[C@@H]3O[C@H]1C[C@@H]2NCO[C@@H]2[C@H](C)O1 [DOXAZOLIDINE],< 0.000977,0.01,0.00316,0.00316,< 0.00138,77,0.01,0.001,0.002,75,< 0.00151,0.000331,0.00263,< 0.0186,Activity (Homo sapiens [1]): Active; Activity (HCT-116 [2]): 20%; IC50 (BXPC-3): 0.01 µM; Activity (HCT-116 [6]): Dose-dependent effect; Activity (HL60/MX2 [9]): Active; Activity (HCT-116 [10]): 60%
COc1cccc2c1C(=O)c1c(O)c3c(c(O)c1C2=O)C[C@@](O)(C(=O)CO)C[C@@H]3O[C@H]1C[C@H](N)[C@H](O)[C@H](C)O1 [DOXORUBICIN],0.178,0.158,0.316,0.11,0.11,29,0.316,0.2,> 1,5,0.209,0.0589,0.0912,13.2,IC50 (HCT-116 [11]): 0.0708 µM; Activity (HCT-116 [12]): Active; Activity (HL-60 [13]): inactive; Activity (Homo sapiens [14]): Active; IC50 (NCI-H460): 0.00603 µM
